Most compounds without a hit are left out; they make up all but 1.8% or so of the library.
NPY-Y2 antag: antagonists of human neuropeptide Y receptor Y2 | AID 793 | inhibition, % at 2.7 µM | NPY-Y2 expressing cells, antagonist mode | hit rate 0.99% among 140,000 | P49146;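 note: 0% = vehicle with agonist challenge and 100% = reference antagonist with challenge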
NPY1 pot ag: potentiators or agonists of human neuropeptide Y receptor Y1; P25929; NPY-Y1 expressing cells, potentiator/agonist activation; activation, % at 3.6 µM; hit rate 0.37% among 220,000; AID 1304; in the data active = activation above about 33%, passing the limit was not always enough;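 note: cells stimulated with NPY at EC10 then isoproterenol at EC100; 0% = low agonist plus stimulus and 100% = saturating agonist plus stimulus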
Target sequence (P25929 whole entry, looked up): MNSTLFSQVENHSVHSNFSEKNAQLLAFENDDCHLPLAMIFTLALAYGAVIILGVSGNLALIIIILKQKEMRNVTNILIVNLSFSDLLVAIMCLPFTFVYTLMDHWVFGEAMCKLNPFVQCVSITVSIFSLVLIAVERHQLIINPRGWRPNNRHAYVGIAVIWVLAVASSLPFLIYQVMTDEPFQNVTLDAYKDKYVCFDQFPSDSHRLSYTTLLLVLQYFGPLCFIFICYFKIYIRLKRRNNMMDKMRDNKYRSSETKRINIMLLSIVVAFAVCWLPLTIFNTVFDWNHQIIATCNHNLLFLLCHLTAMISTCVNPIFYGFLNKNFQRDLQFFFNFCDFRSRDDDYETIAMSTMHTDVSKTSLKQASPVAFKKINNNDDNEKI
NPY Y1 blocker: antagonists of human neuropeptide Y receptor Y1; HEK293-CNG Y1 cells, membrane potential fluorescence; NPY at EC95, then isoproterenol; inhibition, % at 3.6 µM; hit rate 1% among 200,000; AID 1040;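 active = inhibition above the campaign mean inhibition of all tested compounds plus 3 SD, cut at about 20% in these data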;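 note: 0% = DMSO wells given NPY plus isoproterenol and 100% = isoproterenol alone without NPY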
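Test system – HEK293 Y1/CNG channel cell line · Also added – NPY agonist 25 nM, then isoproterenol 1 µM plus Ro 20-1724 25 µM · Compound dosing – one concentration, 3.6 µM, in 0.4% DMSO · Schedule – compound incubation 1 h at room temperature, readout 45 min post-stimulation · Technique – fluorescence, membrane potential probe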
NPY-Y2 PAM-ag: potentiators or agonists of human neuropeptide Y receptor Y2; P49146; cells expressing NPY-Y2, potentiator/agonist read-out; activation, % at 3.6 µM; hit rate 0.45% among 220,000; in the data active = activation above about 27%;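 note: cells stimulated with NPY near EC25 plus isoproterenol at EC100; 0% = vehicle plus submaximal agonist and 100% = vehicle plus saturating agonist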
NPY1 antag conf: confirmation of human neuropeptide Y receptor Y1 antagonists; shares compounds with NPY Y1 blocker; HEK293-CNG NPY-Y1, membrane potential fluorescence, cAMP; NPY challenge against isoproterenol-raised cAMP; hit rate 21% among 1,200; inhibition, % at 3.6 µM; in the data active = inhibition above about 20%;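 note: 0% = vehicle with agonist plus stimulus and 100% = stimulus alone without agonist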
NPY2 antag ctr: counter-screen for NPY-Y1 antagonists: human NPY-Y2 antagonism | AID 1255 | inhibition, % at 3.6 µM | shares compounds with NPY Y1 blocker | HEK293 NPY-Y2 CNG membrane potential fluorescence; cells given NPY, then isoproterenol | hit rate 28% among 1,200;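 note: 0% = DMSO with agonist challenge and 100% = reference antagonist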
An asterisk follows results filed as active; · = no result shown. Cut-off read from the data, not from the text of the source, unless noted: active = inhibition above about 17%; inactive = the rest.

SMILES | NPY-Y2 antag | NPY1 pot ag | NPY Y1 blocker | NPY-Y2 PAM-ag | NPY1 antag conf | NPY2 antag ctr
CCCCCCCn1c2c(c(=N)c3c1CCC3)CCCC2 | · | -60.5 | 79.8* | -36.9 | 56.8* | 42.5*
Cc1ccc(C(C)C)c(OCc2nn(CC(=O)c3ccc(Cl)cc3)c3[n+]2CCCCC3)c1 | · | -36.7 | 35.0* | -13.2 | 19.3 | 17.7*
Cc1cc(NC(=O)c2cc3n(n2)C(C(F)(F)F)CC(c2ccc(Cl)c(Cl)c2)N3)no1 (stereo not given) | 3.3 | 20.2 | 21.4* | 11.1 | 0.0 | 3.6
NC(=O)Cn1c(S(=O)(=O)Cc2ccccc2)nc2ccccc21 | 0.8 | -4.0 | 3.3 | 8.4 | · | ·
O=S(=O)(NC1CC2CCC1C2)c1ccc(Br)s1 (stereo not given) | 0.2 | 2.5 | 2.0 | 13.0 | · | ·
O=C(CN1C(=O)C2CC=CCC2C1=O)Nc1ccc(S(=O)(=O)NC2=NCCCCC2)cc1 (stereo not given) | 3.4 | 2.3 | -1.9 | 2.4 | · | ·
CC1CCC(C(C)C)C(OC(=O)C[n+]2cc(-c3ccc(Cl)cc3)n3c2CCCCC3)C1 (stereo not given) | · | -43.9 | 80.4* | -12.3 | 45.1* | 38.6*
Cc1cc(CNC(=O)C(C)Cc2ccccc2)nn1C (stereo not given) | 1.1 | -16.6 | 1.6 | -8.2 | · | ·
Cc1cc2cc(C)c(NCCNC(=O)c3ccccc3F)nc2cc1C | · | -59.5 | 31.9* | -65.3 | 19.9 | 29.4*
O=C(Nc1nc2ccccc2[nH]1)c1cccs1 | · | -5.5 | -3.2 | -10.0 | · | ·
Clc1ccc(-n2nnnc2-c2cnc(-c3ccncc3)nc2-c2cccs2)cc1 | 15.1 | -57.9 | 33.6* | -29.6 | 14.2 | 17.9*
CC(=O)Nc1ccc(S(=O)(=O)Nc2nc(C)cc(-n3nc(C)cc3C)n2)cc1 | 5.2 | -20.6 | 22.4* | -5.9 | 9.5 | 9.5
COc1ccc(OC)c(CNc2nc3ccccc3n2CCN2CCCCC2)c1 | 14.5 | -19.7 | 32.7* | -5.7 | 21.5* | 18.0*
Cc1cccc(C)c1NC(=O)CN(C)C(C)C(=O)Nc1ccccc1-c1ccccc1 (stereo not given) | · | -20.3 | 7.7 | -4.1 | · | ·
Cc1ccc2c(Cl)c(C(=O)Nc3cccnc3)sc2c1 | 3.9 | -1.3 | -2.4 | 13.8 | · | ·
N#Cc1ccc(-n2nccc2-c2cnc3n(c2=O)CCS3)cc1 | 0.6 | -4.8 | -4.2 | 7.5 | · | ·
COc1cccc(/C(C#N)=C/c2c(-c3ccc(Cl)cc3)nc3c(C)cccn23)c1 | 2.2 | 0.2 | 22.6* | -4.0 | 4.2 | 2.5
Clc1ccc(C[n+]2cc(-c3ccccc3)n3c2CCCCC3)c(Cl)c1 | · | -29.1 | 50.2* | -13.9 | 32.9* | 22.0*
NC1C2CN(c3nc4c(cc3F)c(=O)c(C(=O)O)cn4-c3ccc(F)cc3F)CC12 (stereo not given) | 2.1 | -6.0 | 4.5 | -5.5 | · | ·
O=C(NC1CCCCC1)C(c1cccs1)N(Cc1cccs1)C(=O)c1ccco1 (stereo not given) | 10.8 | -24.5 | 46.6* | -20.5 | 13.6 | 10.7
COc1ccc(OCC(=O)Nc2ccccc2OC)cc1 | 5.3 | -3.8 | -1.3 | 5.5 | · | ·
Clc1ccc(CN2CCCCCCC2)cc1Cl | 7.2 | -15.5 | 22.2* | -28.8 | 4.0 | 4.6
CC(C)CCNC(=O)COC(=O)c1cc(Br)c(Br)s1 | · | -8.7 | 10.1 | -9.2 | · | ·
COc1ccc(Cl)cc1NC(=S)N(Cc1ccc(C(=O)O)cc1)Cc1ccc(OC)c(OC)c1 | · | -6.6 | -4.3 | 5.2 | · | ·
O=C(COc1ccc(S(=O)(=O)NC2CCCCC2)cc1)N1CCN(c2ccc(F)cc2)CC1 | 0.2 | 6.1 | -1.9 | -19.3 | · | ·
C[n+]1c2n(c3ccccc31)N=C(c1cc(C(C)(C)C)c(O)c(C(C)(C)C)c1)CS2 | · | -31.9 | 64.8* | -28.2 | 48.3* | 38.9*
N=c1c2c3c(sc2nc2n1CCCCC2)CCCCC3 | 9.3 | 10.3 | 20.4* | 8.1 | 1.9 | 5.6
CC(C)c1ccc(-c2nnn(CCC#N)n2)cc1 | · | 1.2 | 1.9 | -9.9 | · | ·
O=C(c1cnn2c(C(F)(F)F)cc(-c3ccco3)nc12)N1CCc2ccccc2C1 | 11.3 | -48.6 | 21.4* | -17.9 | 9.6 | 7.4
CCOC(=O)c1[nH]c(C)c(C(=O)N2CCc3ccccc32)c1C | 5.2 | -13.9 | 31.9* | -9.8 | -0.1 | 9.3

Compound activity (PubChem)
